SUMO1 PPI mod – alters human SUMO1 binding to SIM partners | P63165 | SUMO1 binding to a labelled peptide, TR-FRET, 1 h | inhibition, % at 20 µM | actives 0.33% (n = 360,000); in the data active means inhibition above about 37%
STEP block – blocks human striatal-enriched tyrosine phosphatase | inhibition, % at 20 µM | recombinant STEP, OMFP fluorogenic substrate, fluorescence | P54829 | actives 0.25% (n = 360,000);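 active means inhibition at 20 µM, scaled per plate between control wells, above about 37%, limit read from the data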
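System: isolated STEP enzyme; schedule: 20 min enzyme reaction at room temperature, protected from light; medium: Bis-Tris buffer pH 6.0, 2.5 mM DTT, 0.005% Tween 20; signal: fluorescence, 480/540 nm; dosing: single compound dose of 20 µM, 1% DMSO final; also added: OMFP substrate, 25 µM final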
DNMT1 block – inhibitors of human DNMT1; P26358; AID 588458; DNMT1 molecular beacon, Hinp1I cleavage, fluorescence; inhibition (reported as % activation of signal), % at 10 µM; actives 0.83% (n = 360,000); in the data active means inhibition above about 50%
Scp1 inh – inhibitors of human Scp-1 phosphatase; Recombinant Scp1, phosphopeptide, malachite green phosphate absorbance; inhibition, % at 20 µM; Q9GZU7; actives 0.88% (n = 340,000);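 active means inhibition above about 50% at 20 µM, limit read from the data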
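Test system: SCP-1 phosphatase catalytic domain, residues 76-261 | Compound dosing: One concentration, 20 µM, with 1.0% DMSO | Schedule: 45 min room-temperature reaction, 5 min colour, 30 min stabiliser | Detection: Absorbance at 630 nm | Read-out basis: % inhibition of SCP-1 phosphate liberation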
Rpn11 block – inhibitors of human proteasome Rpn11; human 26S proteasome, Ub4-pepOG fluorescence polarization; 20S core pre-blocked with epoxomicin; inhibition, % at 20 µM; actives 0.59% (n = 360,000); AID 588493;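 active means inhibition at 20 µM, scaled to each plate's controls, above about 33%, limit read from the data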
LMPTP inh – LMPTP (human) inhibition. P24666. recombinant LMPTP-A, OMFP fluorogenic substrate, fluorescence intensity. inhibition, % at 20 µM. actives 0.22% (n = 360,000). AID 651560;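 active means compounds that cut the enzyme signal by at least half of the control window in the single-dose screen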
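Test system: LMPTP-A phosphatase enzyme; input: 0.625 nM LMPTP-A final; reagent: OMFP substrate, 400 µM final; compound dosing: 20 µM single dose, 3% DMSO; incubation: 50 min dark incubation at room temperature; measured by: endpoint fluorescence intensity from OMFP dephosphorylation; measure: % inhibition relative to no-enzyme and uninhibited control wells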
Rpn11 confirm – Rpn11 inhibition confirmation, single concentration; actives 29% (n = 1,900); purified human 26S proteasome, Ub4-pepOG fluorescence polarization; proteasome pretreated with epoxomicin; inhibition, % at 20 µM; AID 602318; shares compounds with Rpn11 block
MMP-2 counter – counter-screen for RPN11 inhibitors: inhibition of human MMP-2; shares compounds with Rpn11 block; recombinant MMP-2, FRET peptide cleavage fluorescence; inhibition, % at 20 µM; actives 4% (n = 1,900); AID 602330;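 further: human MMP-2 activated beforehand with APMA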
Target sequence (P08253 whole entry, looked up): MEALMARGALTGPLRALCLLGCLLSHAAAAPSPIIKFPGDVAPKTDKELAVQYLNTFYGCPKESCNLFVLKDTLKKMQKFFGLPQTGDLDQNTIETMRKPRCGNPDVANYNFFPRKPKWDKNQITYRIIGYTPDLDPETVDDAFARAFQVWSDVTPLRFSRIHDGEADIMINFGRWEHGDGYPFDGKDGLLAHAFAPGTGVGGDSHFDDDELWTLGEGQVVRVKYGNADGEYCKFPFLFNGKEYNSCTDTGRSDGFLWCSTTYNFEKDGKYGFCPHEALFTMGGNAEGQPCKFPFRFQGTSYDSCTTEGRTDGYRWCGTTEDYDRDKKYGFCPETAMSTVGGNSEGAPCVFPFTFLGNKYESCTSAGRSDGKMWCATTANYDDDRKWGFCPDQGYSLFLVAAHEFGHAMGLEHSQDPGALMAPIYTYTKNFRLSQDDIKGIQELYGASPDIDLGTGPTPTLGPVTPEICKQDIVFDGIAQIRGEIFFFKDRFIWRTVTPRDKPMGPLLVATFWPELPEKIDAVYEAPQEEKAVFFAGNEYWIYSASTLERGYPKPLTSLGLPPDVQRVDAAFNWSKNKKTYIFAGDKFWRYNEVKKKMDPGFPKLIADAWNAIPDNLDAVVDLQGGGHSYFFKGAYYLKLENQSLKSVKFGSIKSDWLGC
Thrombin FP – blocks bovine thrombin, flagging nonselective RPN11 hits | AID 602333 | shares compounds with Rpn11 block | actives 13% (n = 1,900) | bovine thrombin cleavage of Ub4-pepOG, fluorescence polarization | inhibition, % at 20 µM;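 active means mean inhibition at least 40% at 20 µM, or signal 3 deviations below plate average, so some actives read negative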
Hits are given with their value. Only some compounds are listed: those with a hit (about 2.3% of all), similar ones and a draw of the others. Unless noted, no stated cut-off is given here; in the data, active means inhibition above about 40%; inactive means the rest.

`CN1CCc2c(sc3c2C(=O)NC(c2cn(Cc4ccccc4)c4ccccc24)N3)C1` (stereo unspecified) gave SUMO1 PPI mod inactive, STEP block inactive, DNMT1 block inactive, Scp1 inh inactive, Rpn11 block 56.8, LMPTP inh inactive, Rpn11 confirm 58.9, MMP-2 counter inactive and Thrombin FP 40.9.
For COc1ccc(C(C)(C)C)cc1NC(=O)c1cccc(S(=O)(=O)N2CCN(C(C)=O)CC2)c1 the results were SUMO1 PPI mod inactive, STEP block inactive, DNMT1 block inactive, Scp1 inh inactive, Rpn11 block inactive and LMPTP inh inactive.
`COc1ccc(C(=S)N2CCCCCC2)cc1` gave SUMO1 PPI mod inactive, STEP block inactive, DNMT1 block inactive, Scp1 inh inactive, Rpn11 block inactive and LMPTP inh inactive.
COCC(C)NC(=O)c1nn(Cc2ccccc2)c(=O)c2ccccc12 (stereo unspecified) was read as SUMO1 PPI mod inactive, STEP block inactive, DNMT1 block inactive, Scp1 inh inactive, Rpn11 block inactive and LMPTP inh inactive.
For COc1ccccc1NC(=O)c1sc2ncn(CC(=O)Nc3ccccc3)c(=O)c2c1C the results were SUMO1 PPI mod inactive, STEP block inactive, DNMT1 block inactive, Scp1 inh inactive, Rpn11 block 49, LMPTP inh inactive, Rpn11 confirm inactive, MMP-2 counter inactive and Thrombin FP inactive.
Screening CN(C)c1ccc(C=c2c3cc(O)ccc3n3c2cc(-c2ccccc2)[n+]3C)cc1 returned SUMO1 PPI mod 69, STEP block inactive, DNMT1 block inactive, Scp1 inh inactive, Rpn11 block 168, LMPTP inh 94, Rpn11 confirm 177, MMP-2 counter 109 and Thrombin FP 155.
`COC(=O)C1(C)COP(=O)(Nc2ccc(OC)cc2)OC1` (stereo unspecified) gave SUMO1 PPI mod inactive, STEP block inactive, DNMT1 block inactive, Rpn11 block inactive and LMPTP inh inactive.
Screening O=C(C[C@H]1C[C@H](C(=O)N2CCCCC2)[C@@]2(CCc3ccccc3)c3[nH]c4cc(-c5ccco5)ccc4c3CCN2C1=O)NCCN1CCOCC1 returned SUMO1 PPI mod inactive, STEP block inactive, DNMT1 block inactive, Scp1 inh inactive, Rpn11 block 43, LMPTP inh inactive, Rpn11 confirm inactive, MMP-2 counter inactive and Thrombin FP inactive.
Screening Cc1cccc(NC(=O)/C(=C\c2ccco2)NC(=O)c2cccs2)c1 returned SUMO1 PPI mod inactive, STEP block inactive, DNMT1 block inactive, Scp1 inh inactive, Rpn11 block 32.1, LMPTP inh inactive, Rpn11 confirm inactive, MMP-2 counter inactive and Thrombin FP inactive.
For COc1ccccc1CCNC(=O)Cc1cccs1 the results were SUMO1 PPI mod inactive, STEP block inactive, DNMT1 block inactive, Scp1 inh inactive, Rpn11 block inactive and LMPTP inh inactive.
Screening COc1cc(/C=C/c2nc3ccccc3c(=O)[nH]2)cc(Cl)c1O returned SUMO1 PPI mod inactive, STEP block inactive, DNMT1 block inactive, Scp1 inh inactive, Rpn11 block 69.0, LMPTP inh inactive, Rpn11 confirm inactive, MMP-2 counter inactive and Thrombin FP 157.8.
`COC(=O)c1ccc(NC(=O)Cn2nc(-c3ccncc3)nc2SCC(=O)Nc2nccs2)cc1` gave SUMO1 PPI mod inactive, STEP block inactive, DNMT1 block inactive, Scp1 inh inactive, Rpn11 block 33.7, LMPTP inh inactive, Rpn11 confirm inactive, MMP-2 counter inactive and Thrombin FP inactive.
`COC(=O)c1ccc(CSc2ncnc3c2sc2nc(N4CCOCC4)c4c(c23)CCCC4)o1` gave SUMO1 PPI mod inactive, STEP block inactive, DNMT1 block inactive, Scp1 inh inactive, Rpn11 block 41.4, LMPTP inh inactive, Rpn11 confirm inactive, MMP-2 counter inactive and Thrombin FP inactive.
For NC(=O)c1cc(N2C(=O)C=CC2=O)ccc1Cl the results were SUMO1 PPI mod inactive, STEP block inactive, DNMT1 block inactive, Scp1 inh inactive, Rpn11 block inactive and LMPTP inh inactive.
`C=CCN(CC=C)S(=O)(=O)c1ccc(NC(=S)NC(=O)C2CC2)cc1` gave SUMO1 PPI mod inactive, STEP block inactive, DNMT1 block inactive, Scp1 inh inactive, Rpn11 block inactive and LMPTP inh inactive.
COCCCn1c(=O)/c(=C\c2cccc(OC)c2OC)s/c1=C(/C#N)C(=O)Nc1ccc(C(=O)O)cc1 was read as SUMO1 PPI mod inactive, STEP block inactive, DNMT1 block inactive, Scp1 inh inactive, Rpn11 block 102, LMPTP inh inactive, Rpn11 confirm 46, MMP-2 counter inactive and Thrombin FP 86.
Screening CC(C)(C)c1ccc(Oc2ccc(N)cn2)cc1 returned SUMO1 PPI mod inactive, STEP block inactive, DNMT1 block inactive, Scp1 inh inactive, Rpn11 block 55.5, LMPTP inh inactive, Rpn11 confirm inactive, MMP-2 counter inactive and Thrombin FP inactive.
Cc1ccc(NC(=O)c2cncc(Br)c2)nc1 was read as SUMO1 PPI mod inactive, STEP block inactive, DNMT1 block inactive, Scp1 inh inactive, Rpn11 block inactive and LMPTP inh inactive.
For CCn1c(C)cc(/C=C2/SC(=S)NC2=O)c1C the results were SUMO1 PPI mod inactive, STEP block inactive, DNMT1 block inactive, Scp1 inh inactive, Rpn11 block inactive and LMPTP inh inactive.
CCC(C)Sc1cc(-c2nc3cc(C)ccn3c2NC2CCCCC2)ccc1OC (stereo unspecified) was read as SUMO1 PPI mod inactive, STEP block inactive, DNMT1 block inactive, Scp1 inh inactive, Rpn11 block 85.2, LMPTP inh inactive, Rpn11 confirm inactive, MMP-2 counter inactive and Thrombin FP inactive.
`FC(F)(F)C(F)(F)c1nc2nc(Cl)c(Cl)nc2[nH]1` gave SUMO1 PPI mod inactive, STEP block inactive, DNMT1 block inactive, Rpn11 block inactive and LMPTP inh inactive.
Screening COc1ccc(CCNC(=O)CSc2nnc3c(n2)[nH]c2ccc(F)cc23)cc1OC returned SUMO1 PPI mod inactive, STEP block inactive, DNMT1 block inactive, Scp1 inh inactive, Rpn11 block inactive and LMPTP inh inactive.
